Active and inactive are the calls of the source. The calls are words filed in the database; no cut-off is given here.
Tests used:
[1] = target: Protein phosphatase 3 catalytic subunit alpha (Homo sapiens) (UniProt Q08209); experiment: Displacement of carboxyfluorescein labelled NFATc2 derived PRIEIT peptide from human CNAalpha (2 to 347 residues) at 100 uM preincubated for 15 mins followed by CF-PRIEIT addition and measured after 15 mins by fluorescence polarization assay; conditions: time 30.0 min
Summary of the method: (§1)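 FP competition assay: 10 µM human CNAα (residues 2–347) preincubated with compound for 15 min at rt. CF-tagged NFATc2 SPRIEIT peptide (10 nM) then added for a further 15 min. Read at excitation 485 nm / emission 535 nm. Triplicates from at least three independent experiments.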

[2] = target: Protein phosphatase 3 catalytic subunit alpha (Homo sapiens) (UniProt Q08209); experiment: Displacement of carboxyfluorescein labelled NFATc2 derived PRIEIT peptide from human CNAalpha (2 to 347 residues) at 10 uM preincubated for 15 mins followed by CF-PRIEIT addition and measured after 15 mins by fluorescence polarization assay; conditions: time 30.0 min; summary of the method: as §1
[3] = target: T1, Nuclear factor of activated T-cells, cytoplasmic 1 (Homo sapiens) (UniProt O95644); experiment: Inhibition of NFATC activity in HEK293T cells at 50 uM preincubated for 2 hrs followed by ionomycin/phorbol 12-myristate 13-acetate stimulation and measured after 4 hrs by luciferase reporter assay; assay type: cell-based; conditions: time 6.0 hrs
T1 sequence (whole entry): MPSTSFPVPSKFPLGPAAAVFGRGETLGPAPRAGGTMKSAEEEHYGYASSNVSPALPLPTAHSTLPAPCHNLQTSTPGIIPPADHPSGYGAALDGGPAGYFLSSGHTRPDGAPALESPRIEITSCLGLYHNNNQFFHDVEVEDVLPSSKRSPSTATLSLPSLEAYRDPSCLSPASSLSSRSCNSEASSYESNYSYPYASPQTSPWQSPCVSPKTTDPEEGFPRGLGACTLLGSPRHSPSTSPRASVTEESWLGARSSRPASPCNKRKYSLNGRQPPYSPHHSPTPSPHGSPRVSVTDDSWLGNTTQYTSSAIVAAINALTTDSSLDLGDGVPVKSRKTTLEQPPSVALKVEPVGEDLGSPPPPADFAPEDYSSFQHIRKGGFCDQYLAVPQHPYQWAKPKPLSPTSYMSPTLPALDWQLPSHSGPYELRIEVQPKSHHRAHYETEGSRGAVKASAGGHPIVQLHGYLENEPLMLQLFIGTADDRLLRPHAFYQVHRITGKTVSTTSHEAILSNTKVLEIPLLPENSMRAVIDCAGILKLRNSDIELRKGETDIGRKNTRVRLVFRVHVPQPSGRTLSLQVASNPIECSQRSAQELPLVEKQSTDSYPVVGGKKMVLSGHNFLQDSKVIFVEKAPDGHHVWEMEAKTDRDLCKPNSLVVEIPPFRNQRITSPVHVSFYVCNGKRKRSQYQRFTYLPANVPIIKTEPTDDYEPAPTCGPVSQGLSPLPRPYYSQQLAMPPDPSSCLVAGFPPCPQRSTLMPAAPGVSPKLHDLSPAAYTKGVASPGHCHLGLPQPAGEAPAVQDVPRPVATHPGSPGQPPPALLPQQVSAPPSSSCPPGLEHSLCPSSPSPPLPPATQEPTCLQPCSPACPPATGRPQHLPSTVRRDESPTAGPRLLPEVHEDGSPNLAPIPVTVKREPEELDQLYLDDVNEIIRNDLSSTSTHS
Summary of the method: (§2)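 HEK 293T cells (7.5 × 10⁴/well) co-transfected by CaCl₂ method with 100 ng 3xNFAT-luc and 1 ng pRLnull as transfection control. At 24 h, compound added for 2 h, then stimulated with 1 µM ionomycin, PMA and CaCl₂ for 4 h (20 ng/ml PMA and 2 mM CaCl₂ per figure legend). Luciferase read from crude extracts, relative to stimulated no-compound control (100%). Single doses 50 and 5 μM; dose-response 0.1–50 μM. IC50 by nonlinear regression; 3 experiments in triplicate.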

[4] = Toxicity in BALB/c mouse xenografted with mouse 4T1 cells assessed as effect on health conditions at 5 mg/kg, […]; assay type: organism-based; conditions: in vivo, ip, time 5 day
[5] = Toxicity in BALB/c mouse xenografted with mouse 4T1 cells assessed as effect on body weight at 5 mg/kg, […]; assay type: organism-based; conditions: in vivo, ip, 120 h, time 5 day
[6] = test system: 4T1; experiment: Antitumor activity against mouse 4T1 cells xenografted in BALB/c mouse assessed as decrease in tumor weight at 50 mg/kg, ip measured after 15 days; assay type: functional, organism-based; conditions: time 15.0 day
Summary of the method: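 Female BALB/c mice (8 weeks, 18–19 g) given 0.5 × 10⁶ 4T1 cells in 1:1 DMEM/Matrigel into the number four mammary fat pad. Treatment began at day 11, once tumors exceeded 100 mm³, with randomization to groups of 9–10. Dosing was ip, daily Monday to Friday, for 15 days with DMSO vehicle. Tumors were then excised and weighed; body weight and health were followed.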

[7] = test system: 4T1; experiment: Anti-angiogenesis activity against mouse 4T1 cells xenografted in BALB/c mouse at 5 mg/kg, ip measured after 15 days by anti-CD31 staining based immunohistochemistry analysis; assay type: functional, organism-based; conditions: time 15.0 day
[8] = target: Protein phosphatase 3 catalytic subunit alpha (Homo sapiens) (UniProt Q08209); experiment: Displacement of carboxyfluorescein labelled NFATc2 derived PRIEIT peptide from human CNAalpha (2 to 347 residues) at 10 to 100 uM preincubated for 15 mins followed by CF-PRIEIT addition and measured after 15 mins by fluorescence polarization assay; conditions: dose 10-100 µM, time 30.0 min; summary of the method: as §1
[9] = target: T1, Nuclear factor of activated T-cells, cytoplasmic 1 (Homo sapiens); experiment: Inhibition of NFATC activity in human PBMC cells assessed as reduction of IL2 gene expression preincubated for 2 hrs followed by ionomycin/phorbol 12-myristate 13-acetate stimulation and measured after 4 hrs by RT-PCR analysis; assay type: cell-based; conditions: dose 2-50 µM, time 6.0 hrs, DDE = dose-dependent effect
Summary of the method: (§3)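 Isolated hPBMC treated with compound at 50, 10 and 2 μM for 2 h. Stimulated without washout with 1 μM ionomycin, 20 nM PMA and 10 mM CaCl₂ for 4 h. RNA extracted and 1 μg reverse-transcribed; qPCR run with UPL probes. Fold change by ΔΔCT. Mean ± SD of 3 independent experiments in triplicate.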

[10] = target: T1, Nuclear factor of activated T-cells, cytoplasmic 1 (Homo sapiens); experiment: Inhibition of NFATC activity in human CD4+ T cells assessed as reduction of IFN gamma secretion preincubated for 2 hrs followed by anti-CD3/CD28 stimulation and measured after 48 hrs by ELISA; assay type: cell-based; conditions: CD4+ve Th
Summary of the method: (§4)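 Donor CD4⁺ T cells (1 × 10⁵/well) treated with 10 or 1 μM compound for 2 h. Compound left in place during activation with anti-CD3/CD28 beads (10 cells/bead). IL-2 and IFNγ measured by ELISA in supernatants after 48 h. Mean ± SEM.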

[11] = target: T1, Nuclear factor of activated T-cells, cytoplasmic 1 (Homo sapiens); experiment: Inhibition of NFATC activity in HEK293T cells at 5 to 50 uM preincubated for 2 hrs followed by ionomycin/phorbol 12-myristate 13-acetate stimulation and measured after 4 hrs by luciferase reporter assay; assay type: cell-based; conditions: dose 5-50 µM, time 6.0 hrs; summary of the method: as §2
[12] = test system: CD4+ve Th; experiment: Immunosuppressive activity in human CD4+ve Th cells assessed as inhibition of T cell proliferation […] by [3H]-thymidine incorporation based scintillation counter method; assay type: functional; conditions: dose <= 10.0 µM, DDE = dose-dependent effect
[13] = target: T1, Nuclear factor of activated T-cells, cytoplasmic 1 (Homo sapiens); experiment: Inhibition of NFATC activity in human PBMC cells assessed as reduction of IFN gamma gene expression preincubated for 2 hrs followed by ionomycin/phorbol 12-myristate 13-acetate stimulation and measured after 4 hrs byRT-PCR analysis; assay type: cell-based; conditions: dose 2-50 µM, time 6.0 hrs, DDE = dose-dependent effect; summary of the method: as §3
[14] = target: T1, Nuclear factor of activated T-cells, cytoplasmic 1 (Homo sapiens); experiment: Inhibition of NFATC activity in human CD4+ T cells assessed as reduction of IL-2 secretion preincubated for 2 hrs followed by anti-CD3/CD28 stimulation and measured after 48 hrs by ELISA; assay type: cell-based; conditions: CD4+ve Th; summary of the method: as §4
[15] = target: T1, Nuclear factor of activated T-cells, cytoplasmic 1 (Homo sapiens); experiment: Inhibition of NFATC activity in HEK293T cells preincubated for 2 hrs followed by ionomycin/phorbol 12-myristate 13-acetate stimulation and measured after 4 hrs by luciferase reporter assay; assay type: cell-based; conditions: dose 0.1-50 µM, time 6.0 hrs, DDE = dose-dependent effect; summary of the method: as §2
[16] = Toxicity in BALB/c mouse assessed as aberrant behavior at 50 mg/kg, ip administered for 5 days and measured on day 7; assay type: organism-based; conditions: in vivo, 120 h, time 5 day
Summary of the method: (§5)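 BALB/c mice given 50 mg/kg ip daily, Monday to Friday, and killed on day seven. Monitored for macroscopic clinical signs, behavior, weight loss and general health.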

[17] = Toxicity in BALB/c mouse xenografted with mouse 4T1 cells assessed as effect on body weight at 50 mg/kg, […]; assay type: organism-based; conditions: in vivo, ip
[18] = test system: 4T1; experiment: Anti-angiogenesis activity against mouse 4T1 cells xenografted in BALB/c mouse at 50 mg/kg, ip measured after 15 days by anti-CD31 staining based immunohistochemistry analysis; assay type: functional, organism-based; conditions: time 15.0 day
[19] = test system: 4T1; experiment: Antitumor activity against mouse 4T1 cells xenografted in BALB/c mouse assessed as decrease in tumor weight at 50 mg/kg, ip measured after 15 days; conditions: time 15.0 day
[20] = Toxicity in BALB/c mouse xenografted with mouse 4T1 cells assessed as effect on health conditions at 50 mg/kg, […]; assay type: organism-based; conditions: in vivo, ip
[21] = Toxicity in BALB/c mouse assessed as loss of body weight at 50 mg/kg, ip administered for 5 days and measured on day 7; assay type: organism-based; conditions: in vivo, 120 h, time 5 day; summary of the method: as §5
[22] = Toxicity in BALB/c mouse assessed as clinical signs of abnormal constitution at 50 mg/kg, ip administered for 5 days and measured on day 7; assay type: organism-based; conditions: in vivo, 168 h, time 7 day; summary of the method: as §5

## CS(=O)(=O)NCc1cccc(NC(=O)Cc2ccsc2)c1
[1]
  Activity: Active
[2]
  Activity: Active
[3]
  inhibition: 60%

## C=CC[C@@H]1/C=C(\C)C[C@H](C)C[C@H](OC)[C@H]2O[C@@](O)(C(=O)C(=O)N3CCCC[C@H]3C(=O)O[C@H](/C(C)=C/[C@@H]3CC[C@@H](O)[C@H](OC)C3)[C@H](C)[C@@H](O)CC1=O)[C@H](C)C[C@@H]2OC [TACROLIMUS ANHYDROUS]
[4]
  Activity: Non-Toxic
[5]
  Activity: Non-Toxic
[6]
  Activity: Active
[7]
  Activity: Active

## O=C(O)CNS(=O)(=O)c1cccc(NC(=O)CNC(=O)OCc2ccccc2)c1
[3]
  inhibition: 60%
[8]
  Activity: Active

## CS(=O)(=O)NCc1cccc(NC(=O)c2csc3ccccc23)c1
[1]
  Activity: Active
[9]
  Activity: Dde
[10]
  inhibition: Active
[11]
  inhibition: 80%
[12]
  Activity: Dde
[13]
  Activity: Dde
[14]
  inhibition: Active
[15]
  inhibition: Dde

## O=C(O)CNS(=O)(=O)c1cccc(NC(=O)CNC(=O)c2cnc3ccccc3c2)c1
[3]
  inhibition: 60%
[8]
  Activity: Active

## O=C(O)CNS(=O)(=O)c1cccc(NC(=O)CNC(=O)c2csc3ccccc23)c1
[3]
  inhibition: 60%
[8]
  Activity: Active

## CS(=O)(=O)NCc1cccc(NC(=O)c2ccc3[nH]ccc3c2)c1
[1]
  Activity: Active
[2]
  Activity: Active
[9]
  Activity: Dde
[10]
  inhibition: Active
[11]
  inhibition: 80%
[16]
  Activity: Non-Toxic
[17]
  Activity: Non-Toxic
[18]
  Activity: Active
[12]
  Activity: Dde
[13]
  Activity: Dde
[19]
  Activity: Active
[14]
  inhibition: Active
[20]
  Activity: Non-Toxic
[15]
  inhibition: Dde
[8]
  Activity: Active
[21]
  Activity: Non-Toxic
[22]
  Activity: Non-Toxic

## Cc1ccc(C(=O)NCC(=O)Nc2cc(S(=O)(=O)Nc3ccc(Cl)cc3)ccc2Cl)s1
[9]
  Activity: Dde
[10]
  inhibition: Active
[11]
  inhibition: 80%
[16]
  Activity: Non-Toxic
[17]
  Activity: Non-Toxic
[12]
  Activity: Dde
[13]
  Activity: Dde
[19]
  Activity: Active
[14]
  inhibition: Active
[20]
  Activity: Non-Toxic
[15]
  inhibition: Dde
[8]
  Activity: Active
[21]
  Activity: Non-Toxic
[22]
  Activity: Non-Toxic

## CCc1ccc(C(=O)NCC(=O)Nc2cccc(S(=O)(=O)NCC(=O)O)c2)cc1
[3]
  inhibition: 60%
[8]
  Activity: Active

## CCc1ccc(C(=O)Nc2cccc(CNS(C)(=O)=O)c2)cc1
[1]
  Activity: Active
[3]
  inhibition: 60%

## O=C(O)CNS(=O)(=O)c1cccc(NC(=O)CNC(=O)Cc2ccsc2)c1
[3]
  inhibition: 60%
[8]
  Activity: Active

## CNc1ccc(C(=O)NCC(=O)Nc2cccc(S(=O)(=O)NCC(=O)O)c2)cc1
[3]
  inhibition: 60%
[8]
  Activity: Active

## O=C(CNC(=O)c1ccc2[nH]ccc2c1)Nc1cccc(S(=O)(=O)N2CCCCC2)c1
[3]
  inhibition: 60%
[15]
  inhibition: Dde
[8]
  Activity: Active

Source: ChEMBL document CHEMBL5126596, “Design and synthesis of a novel non peptide CN-NFATc signaling inhibitor for tumor suppression in triple negative breast cancer” (Eur J Med Chem, 2022)
